Laboratory results taken from ChEMBL document CHEMBL1124107, “Antihypertensive thiadiazoles. 1. Synthesis of some 2-aryl-5-hydrazino-1,3,4-thiadiazoles with vasodilator activity” (1988).
The source made the active and inactive calls. No cut-off for these calls is given here.

How the values were obtained:
[1] = system: Rattus norvegicus; experiment: Maximum percentage reduction in mean blood pressure in metacorticoid (DOCA) hypertensive rats at a standard oral dose of 100 mg/kg; assay type: functional
Method in brief: (§1)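 DOCA hypertensive rats, n = 3-5. Food removed 18 h before oral dosing; ip injections given to unstarved animals. Blood pressure recorded by pressure transducer under minimal restraint, twice before dosing with drug or isotonic saline vehicle, then at 1, 2, 3, 5 and 22 h. MABP taken as diastolic plus one-third pulse pressure.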

[2] = species on record: Rattus norvegicus; experiment: Increase in diastolic blood pressure for 3 Htz electrical stimulation in the pithed rats; assay type: functional, Artery
Method in brief: (§2)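 Male rats (200-300 g) pretreated ip with drug or isotonic saline, groups of five, 1 or 2 h before pithing. Halothane anesthesia, tracheal cannulation, CNS destroyed via left orbit and spinal cord, artificial respiration with room air at 50 strokes/min. Pressor responses to iv noradrenaline (0.1-1.0 ug/kg), iv angiotensin (0.03-0.3 ug/kg), or whole sympathetic outflow stimulation.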

[3] = system: Rattus norvegicus; experiment: Increase in diastolic blood pressure for 1.0 ug/kg intravenous dosing of noradrenaline in pithed rats; assay type: functional, Artery; method in brief: as §2
[4] = species on record: Rattus norvegicus; experiment: Increase in diastolic blood pressure for 1 Htz electrical stimulation in the pithed rats; assay type: functional, Artery; method in brief: as §2
[5] = system: Rattus norvegicus; experiment: Increase in diastolic blood pressure for 0.3 ug/kg intravenous dosing of noradrenaline in pithed rats; assay type: functional, Artery; method in brief: as §2
[6] = species on record: Rattus norvegicus; experiment: Increase in diastolic blood pressure for 6 Htz electrical stimulation in the pithed rats; assay type: functional, Artery; method in brief: as §2
[7] = system: Rattus norvegicus; experiment: Increase in diastolic blood pressure for 0.03 ug/kg intravenous dosing of angiotensin in pithed rats; assay type: functional, Artery; method in brief: as §2
[8] = system: Rattus norvegicus; experiment: Increase in diastolic blood pressure for 0.1 ug/kg intravenous dosing of angiotensin in pithed rats; assay type: functional, Artery; method in brief: as §2
[9] = system: Rattus norvegicus; experiment: Increase in diastolic blood pressure for 0.1 ug/kg intravenous dosing of noradrenaline in pithed rats; assay type: functional, Artery; method in brief: as §2
[10] = system: Rattus norvegicus; experiment: Increase in diastolic blood pressure for 0.3 ug/kg intravenous dosing of angiotensin in pithed rats; assay type: functional, Artery; method in brief: as §2
[11] = system: Rattus norvegicus; experiment: Maximum percentage reduction in mean blood pressure and heart rate in metacorticoid (DOCA) hypertensive rats at a standard oral dose of 100 mg/kg
[12] = system: Rattus norvegicus; experiment: Maximum percentage reduction in mean blood pressure and heart rate in metacorticoid (DOCA) hypertensive rats at a standard oral dose of 100 mg/kg; IA = Inactive, Maximum percentage fall in MABP <10%; assay type: functional, organism-based; set-up: dose 100 mg/kg; method in brief: as §1
[13] = system: Rattus norvegicus; experiment: Maximum percentage reduction in mean blood pressure in metacorticoid (DOCA) hypertensive rats at a standard oral dose of 50 mg/kg; assay type: functional; method in brief: as §1
[14] = system: Rattus norvegicus; experiment: Increase in diastolic blood pressure at 0.03 ug/kg intravenous dosing of angiotensin in pithed rats; assay type: functional, Artery; method in brief: as §2
[15] = system: Rattus norvegicus; experiment: Maximum percentage reduction in mean blood pressure in metacorticoid (DOCA) hypertensive rats at a standard oral dose of 25 mg/kg; assay type: functional; method in brief: as §1
[16] = species on record: Rattus norvegicus; experiment: Increase in diastolic blood pressure at 1 Htz electrical stimulation in the pithed rats; assay type: functional, Artery; method in brief: as §2
[17] = species on record: Rattus norvegicus; experiment: Increase in diastolic blood pressure at 3 Htz electrical stimulation in the pithed rats; assay type: functional, Artery; method in brief: as §2
[18] = system: Rattus norvegicus; experiment: Increase in diastolic blood pressure at 0.1 ug/kg intravenous dosing of noradrenaline in pithed rats; assay type: functional, Artery; method in brief: as §2
[19] = system: Rattus norvegicus; experiment: Increase in diastolic blood pressure at 0.3 ug/kg intravenous dosing of angiotensin in pithed rats; assay type: functional, Artery; method in brief: as §2
[20] = system: Rattus norvegicus; experiment: Increase in diastolic blood pressure at 0.3 ug/kg intravenous dosing of noradrenaline in pithed rats; assay type: functional, Artery; method in brief: as §2
[21] = species on record: Rattus norvegicus; experiment: Increase in diastolic blood pressure at 6 Htz electrical stimulation in the pithed rats; assay type: functional, Artery; method in brief: as §2
[22] = system: Rattus norvegicus; experiment: Increase in diastolic blood pressure at 0.1 ug/kg intravenous dosing of angiotensin in pithed rats; assay type: functional, Artery; method in brief: as §2
[23] = system: Rattus norvegicus; experiment: Increase in diastolic blood pressure at 1.0 ug/kg intravenous dosing of noradrenaline in pithed rats; assay type: functional, Artery; method in brief: as §2
[24] = system: Rattus norvegicus; experiment: Maximum percentage reduction in mean blood pressure and heart rate in metacorticoid (DOCA) hypertensive rats at a standard intraperitoneal dose of 100 mg/kg; assay type: functional; conditions: route oral, in the assay text read “oral” for “intraperitoneal”; method in brief: as §1
[25] = system: Rattus norvegicus; experiment: Maximum percentage reduction in mean blood pressure in metacorticoid (DOCA) hypertensive rats at standard intraperitoneal dose of 100 mg/kg; assay type: functional; conditions: route oral, in the assay text read “oral” for “intraperitoneal”; method in brief: as §1
[26] = system: Rattus norvegicus; experiment: Maximum percentage reduction in mean blood pressure and heart rate in metacorticoid (DOCA) hypertensive rats at a standard oral dose of 50 mg/kg; assay type: functional; method in brief: as §1
[27] = system: Rattus norvegicus; experiment: Maximum percentage reduction in mean blood pressure and heart rate in metacorticoid (DOCA) hypertensive rats at a standard oral dose of 25 mg/kg; assay type: functional; method in brief: as §1

COc1cccc(OC)c1-c1nnc(NN)s1.Cl
Reduction [1]: 33%

NNc1nnc(-c2ccco2)s1
Reduction [1]: 39%

NNc1nnc(-c2c(Cl)cccc2Cl)s1
Reduction [1]: 50%

Nc1cc(N2CCCCC2)nc(N)[n+]1[O-] [MINOXIDIL]
Increase in blood pressure [2]: 25 mmHg | Increase in blood pressure [3]: 45 mmHg | Increase in blood pressure [4]: 9 mmHg | Increase in blood pressure [5]: 25 mmHg | Increase in blood pressure [6]: 31 mmHg | Increase in blood pressure [7]: 6 mmHg | Increase in blood pressure [8]: 13 mmHg | Increase in blood pressure [9]: 10 mmHg | Increase in blood pressure [10]: 25 mmHg | Reduction [11]: 42%

Cl.NNc1nnc(-c2ccccc2Br)s1
Reduction [1]: 48%

COc1cccc(-c2nnc(NN)s2)c1.Cl
Reduction [1]: 18%

CCCCCCOc1ccccc1-c1nnc(NN)s1
Reduction [12]: inactive

Cl.NNc1nnc(-c2ccc(Cl)c(Cl)c2)s1
Reduction [1]: 17%

COc1cc2nc(N3CCN(C(=O)c4ccco4)CC3)nc(N)c2cc1OC [PRAZOSIN]
Increase in blood pressure [2]: 26 mmHg | Increase in blood pressure [3]: 49 mmHg | Increase in blood pressure [4]: 18 mmHg | Increase in blood pressure [5]: 32 mmHg | Increase in blood pressure [6]: 31 mmHg | Increase in blood pressure [7]: 30 mmHg | Increase in blood pressure [8]: 45 mmHg | Increase in blood pressure [9]: 23 mmHg | Increase in blood pressure [10]: 67 mmHg

Cl.NNc1nnc(-c2ccc(C(F)(F)F)cc2)s1
Reduction [1]: 21%

Cl.NNc1nnc(-c2ccccc2Cl)s1
Reduction [1]: 21%

Cl.NNc1nnc(-c2ccsc2)s1
Reduction [1]: 33%

Cl.NNc1nnc(-c2ccccn2)s1
Reduction [1]: 21%

Cc1cccc(-c2nnc(NN)s2)c1C.Cl
Reduction [1]: 50%

Cl.NNc1nnc(-c2cccc(Cl)c2)s1
Reduction [1]: 20%

Cc1ccc(-c2nnc(NN)s2)cc1C.Cl
Reduction [1]: 22%

Cc1ccc(C)c(-c2nnc(NN)s2)c1.Cl
Reduction [1]: 50%

CCc1ccccc1-c1nnc(NN)s1.Cl
Reduction [13]: 54% | Increase in blood pressure [14]: 2 mmHg | Reduction [15]: 42% | Increase in blood pressure [16]: 14 mmHg | Increase in blood pressure [17]: 25 mmHg | Increase in blood pressure [18]: 8 mmHg | Increase in blood pressure [19]: 25 mmHg | Increase in blood pressure [20]: 14 mmHg | Increase in blood pressure [21]: 32 mmHg | Increase in blood pressure [22]: 6 mmHg | Increase in blood pressure [23]: 22 mmHg

COc1ccc(-c2nnc(NN)s2)cc1OC.Cl
Reduction [24]: 24%

CSc1ccccc1-c1nnc(NN)s1.Cl
Reduction [1]: 41%

CCC[S+]([O-])c1ccccc1-c1nnc(NN)s1.Cl (stereo not given)
Reduction [1]: 48%

Cl.NNc1nnc(-c2ccccc2[N+](=O)[O-])s1
Reduction [1]: 26%

Cl.NNc1nnc(-c2cccc(O)c2)s1
Reduction [1]: 16%

Cc1cc(F)ccc1-c1nnc(NN)s1.Cl
Reduction [1]: 58%

Cc1cccc(-c2nnc(NN)s2)c1.Cl
Reduction [1]: 29%

COc1ccc(Cl)c(OC)c1-c1nnc(NN)s1.Cl
Reduction [1]: 53%

Cl.NNc1nnc(-c2ccccc2F)s1
Reduction [1]: 31%

Cl.NNc1nnc(-c2ccc(Cl)cc2)s1
Reduction [25]: 28%

Cl.NNc1nnc(-c2cccc3ccccc23)s1
Reduction [1]: 26%

Cl.NNc1nnc(-c2cccc(C(F)(F)F)c2)s1
Reduction [1]: 21%

Cl.NNc1nnc(-c2ccccc2C(F)(F)F)s1
Reduction [13]: 33% | Reduction [1]: 49%

Cc1ccccc1-c1nnc(NN)s1.Cl
Increase in blood pressure [2]: 32 mmHg | Reduction [26]: 48% | Increase in blood pressure [3]: 29 mmHg | Increase in blood pressure [4]: 16 mmHg | Increase in blood pressure [5]: 16 mmHg | Increase in blood pressure [6]: 41 mmHg | Increase in blood pressure [7]: 12 mmHg | Increase in blood pressure [8]: 28 mmHg | Increase in blood pressure [9]: 10 mmHg | Reduction [27]: 33% | Increase in blood pressure [10]: 50 mmHg

Cl.NNc1nnc(-c2ccccc2)s1
Reduction [1]: 42%

Cl.NNc1nnc(-c2ccccc2-c2ccccc2)s1
Reduction [1]: 18%

Cc1ccc(-c2nnc(NN)s2)cc1.Cl
Reduction [1]: 28%

CC(C)(C)c1ccccc1-c1nnc(NN)s1
Reduction [1]: 58%

Cc1ccc(-c2nnc(NN)s2)c(C)c1.Cl
Reduction [1]: 61%

CCCOc1ccccc1-c1nnc(NN)s1.Cl
Reduction [1]: 46%

COc1ccccc1-c1nnc(NN)s1.Cl
Reduction [13]: 39% | Reduction [1]: 46%

Cl.NNc1nnc(-c2ccccc2I)s1
Reduction [13]: 24% | Reduction [1]: 58%

Cc1ccsc1-c1nnc(NN)s1.Cl
Reduction [1]: 48%

Cc1cccc(C)c1-c1nnc(NN)s1.Cl
Reduction [1]: 54%

Cc1cc(C)cc(-c2nnc(NN)s2)c1.Cl
Reduction [1]: 18%

Cl.NNc1nnc(-c2cccs2)s1
Reduction [1]: 35%

Cc1ccc(F)cc1-c1nnc(NN)s1.Cl
Reduction [1]: 63%

C[S+]([O-])c1ccccc1-c1nnc(NN)s1.Cl (stereo not given)
Reduction [13]: 45% | Increase in blood pressure [14]: 4 mmHg | Reduction [15]: 31% | Increase in blood pressure [16]: 19 mmHg | Increase in blood pressure [17]: 34 mmHg | Increase in blood pressure [18]: 6 mmHg | Increase in blood pressure [19]: 29 mmHg | Increase in blood pressure [20]: 10 mmHg | Increase in blood pressure [21]: 47 mmHg | Increase in blood pressure [22]: 11 mmHg | Increase in blood pressure [23]: 21 mmHg

NNc1nncc2ccccc12 [HYDRALAZINE]
Increase in blood pressure [2]: 42 mmHg | Increase in blood pressure [3]: 28 mmHg | Increase in blood pressure [4]: 28 mmHg | Increase in blood pressure [5]: 15 mmHg | Increase in blood pressure [6]: 54 mmHg | Increase in blood pressure [7]: 8 mmHg | Increase in blood pressure [8]: 21 mmHg | Increase in blood pressure [9]: 8 mmHg | Increase in blood pressure [10]: 38 mmHg
